Data taken from ChEMBL document CHEMBL1137404, “Enzyme specific activation of benzoquinone ansamycin prodrugs using HuCC49DeltaCH2-beta-galactosidase conjugates” (J Med Chem, 2006).
Active and inactive are the calls of the source. The calls are words filed in the database; no cut-off is given here.

Key:
[1] = system: LS174T; experiment: Cytotoxicity against human LS174T cells by MTS assay; assay type: functional, cell-based
Summary of the method: (§1)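 LS174T cells (2,000−5,000/well) grown 24 h, then given 1 h with PBS, enzyme-only staining buffer or antibody-enzyme conjugate (2 units) and washed three to five times. Compound added at 0−25 μM for 72 h.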

[2] = system: LS174T; experiment: Induction of Hsp90-mediated AKT degradation in human LS174T cells after 1 hr in presence of HuCC49deltaCH2-beta galactosidase conjugate by Western blotting; assay type: functional
Summary of the method: (§2)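 LS174T cells at 50−70% confluence given 1 h with free β-galactosidase or antibody-enzyme conjugate in PBS with 2% FBS, washed, then exposed 24 h to 2 or 10 μM compound. Lysates (30 μg) run on 10% SDS-PAGE and blotted for AKT and β-actin by ECL. AKT expressed as Akt:β-actin ratio relative to control (100%).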

[3] = system: LS174T; experiment: Induction of Hsp90-mediated AKT degradation in human LS174T cells in absence of HuCC49deltaCH2-beta galactosidase by Western blotting at 2 uM; assay type: functional; summary of the method: as §2
[4] = system: LS174T; experiment: Cytotoxicity against human LS174T cells in presence of HuCC49deltaCH2-beta galactosidase conjugate by MTS assay; assay type: functional, cell-based; summary of the method: as §1
[5] = system: LS174T; experiment: Induction of Hsp90-mediated AKT degradation in human LS174T cells in presence of HuCC49deltaCH2-beta galactosidase conjugate by Western blotting at 2 uM; assay type: functional; summary of the method: as §2
[6] = system: LS174T; experiment: Induction of Hsp90-mediated AKT degradation in human LS174T cells in absence of HuCC49deltaCH2-beta galactosidase by Western blotting at 10 uM; assay type: functional; summary of the method: as §2
[7] = system: LS174T; experiment: Induction of Hsp90-mediated AKT degradation in human LS174T cells in presence of HuCC49deltaCH2-beta galactosidase conjugate by Western blotting at 10 uM; assay type: functional; summary of the method: as §2

## COC1=C2C[C@@H](C)C[C@H](OC)[C@H](O)[C@@H](C)/C=C(\C)[C@H](OC(N)=O)[C@@H](OC)/C=C\C=C(/C)C(=O)NC(=CC1=O)C2=O [GELDANAMYCIN]
[1]
  IC50: 450 nM

## CO[C@H]1/C=C\C=C(/C)C(=O)NC2=CC(=O)C(NCCO[C@@H]3O[C@H](CO)[C@H](O)[C@H](O)[C@H]3O)=C(C[C@@H](C)C[C@H](OC)[C@H](O)[C@@H](C)/C=C(\C)[C@@H]1OC(N)=O)C2=O
[2]
  Activity: 70%
[3]
  Activity: inactive
[4]
  IC50: 1120 nM
[1]
  IC50: > 25000 nM

## CO[C@H]1/C=C\C=C(/C)C(=O)NC2=CC(=O)C(N)=C(C[C@@H](C)C[C@H](OC)[C@H](O)[C@@H](C)/C=C(\C)[C@@H]1OC(N)=O)C2=O
[3]
  Activity: 70%
[5]
  Activity: 70%
[6]
  Activity: 70%
[7]
  Activity: 70%
